The source made the active and inactive calls. The rule behind the calls is not given here.
How the values were obtained:
Streptococcus pneumoniae [1] = test: Antimicrobial activity against Streptococcus pneumoniae ATCC 49619 assessed as reduction in microbial growth measured after 20 hrs by CLSI based broth microdilution method; type: functional
Streptococcus pneumoniae [2] = test: Antimicrobial activity against Streptococcus pneumoniae clinical isolate CUHK-X01 assessed as reduction in microbial growth measured after 20 hrs by CLSI based broth microdilution method; type: functional
[3] = test system: Staphylococcus saprophyticus; test: Antimicrobial activity against Staphylococcus saprophyticus ATCC 15305 assessed as reduction in microbial growth measured after 20 hrs by CLSI based broth microdilution method; type: functional
Streptococcus agalactiae = test: Antimicrobial activity against Streptococcus agalactiae ATCC 12386 assessed as reduction in microbial growth measured after 20 hrs by CLSI based broth microdilution method; type: functional
Bacillus subtilis [4] = test: Antibacterial activity against Bacillus Subtilis assessed as bacterial transcription by measuring delocalization of GFP-tagged RpsB from cell poles towards midcell at 1 time MIC incubated for 30 mins by epifluorescence microscopy based analysis; type: functional, organism-based
Summary of the method: (§1)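 B. subtilis reporter strains expressing GFP fusions, grown overnight on selective LB agar at 37 °C, then overnight in LB with selective antibiotic and xylose, 37 °C, 180 rpm. Cells mounted on 1.2% agarose, imaged by epifluorescence with 100×/1.45 oil objective, FITC (525/50) filter.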

Acinetobacter baumannii = test: Antimicrobial activity against Acinetobacter baumannii ATCC 19606 assessed as reduction in microbial growth measured after 20 hrs by CLSI based broth microdilution method; type: functional
Summary of the method: (§2)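 Broth microdilution per CLSI in cation-adjusted Mueller-Hinton broth. Two-fold serial dilutions from 256 to 0.25 μg/mL, inoculum about 5 × 10⁵ CFU/mL. Read after 20 h at 37 °C. MIC is the lowest concentration with no visible growth. Run in duplicate.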

Enterococcus faecalis = test: Antimicrobial activity against Enterococcus faecalis ATCC 19433 assessed as reduction in microbial growth measured after 20 hrs by CLSI based broth microdilution method; type: functional; summary of the method: as §2
Enterobacter cloacae = test: Antimicrobial activity against Enterobacter cloacae ATCC 13047 assessed as reduction in microbial growth measured after 20 hrs by CLSI based broth microdilution method; type: functional; summary of the method: as §2
Klebsiella pneumoniae = test: Antimicrobial activity against Klebsiella pneumoniae ATCC 700603 assessed as reduction in microbial growth measured after 20 hrs by CLSI based broth microdilution method; type: functional; summary of the method: as §2
Streptococcus pneumoniae [5] = test: Antimicrobial activity against Streptococcus pneumoniae clinical isolate CUHK-X04 assessed as reduction in microbial growth measured after 20 hrs by CLSI based broth microdilution method; type: functional
Streptococcus pneumoniae [6] = test: Antimicrobial activity against Streptococcus pneumoniae clinical isolate CUHK-X03 assessed as reduction in microbial growth measured after 20 hrs by CLSI based broth microdilution method; type: functional
Pseudomonas aeruginosa = test: Antimicrobial activity against Pseudomonas aeruginosa ATCC 27853 assessed as reduction in microbial growth measured after 20 hrs by CLSI based broth microdilution method; type: functional; summary of the method: as §2
Staphylococcus aureus [7] = test: Antimicrobial activity against Staphylococcus aureus ATCC 25923 assessed as reduction in microbial growth measured after 20 hrs by CLSI based broth microdilution method; type: functional; summary of the method: as §2
Streptococcus pyogenes = test: Antimicrobial activity against Streptococcus pyogenes ATCC 19615 assessed as reduction in microbial growth measured after 20 hrs by CLSI based broth microdilution method; type: functional
Streptococcus pneumoniae [8] = test: Antimicrobial activity against Streptococcus pneumoniae clinical isolate CUHK-X02 assessed as reduction in microbial growth measured after 20 hrs by CLSI based broth microdilution method; type: functional
[9] = test system: Staphylococcus epidermidis; test: Antimicrobial activity against Staphylococcus epidermidis ATCC 12228 assessed as reduction in microbial growth measured after 20 hrs by CLSI based broth microdilution method; type: functional
Staphylococcus aureus [10] = test: Antimicrobial activity against Staphylococcus aureus ATCC 29213 assessed as reduction in microbial growth measured after 20 hrs by CLSI based broth microdilution method; type: functional; summary of the method: as §2
Streptococcus pneumoniae [11] = test: Antimicrobial activity against Streptococcus pneumoniae NP112 (NR-19213) assessed as reduction in microbial growth measured after 20 hrs by CLSI based broth microdilution method; type: functional
Escherichia coli = test: Antimicrobial activity against Escherichia coli ATCC 25922 assessed as reduction in microbial growth measured after 20 hrs by CLSI based broth microdilution method; type: functional; summary of the method: as §2
Streptococcus pneumoniae [12] = test: Antimicrobial activity against Streptococcus pneumoniae TCH8431 (HM-145) assessed as reduction in microbial growth measured after 20 hrs by CLSI based broth microdilution method; type: functional
[13] = Inhibition of Bacillus subtilis LgBiT-fused NusG/C-terminal SmBit fused […] CH protein-protein interaction using […] incubated for 20 mins by luminescence based analysis
Summary of the method: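 Split-nanoluciferase competition assay with His-tagged proteins expressed in E. coli BL21(DE3) and Ni-purified. C-SmBiT-β'CH (250 nM in PBS) was preincubated with compound for 10 min at 37 °C. N-LgBiT-NusG (250 nM in PBS) was then added and incubated 10 min at 37 °C. Nano-Glo substrate was added and luminescence read. IC50 determined. Triplicate with technical repeats.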

Bacillus subtilis [14] = test: Antibacterial activity against Bacillus Subtilis assessed as bacterial transcription by measuring subcellular localization of MreB at 1 time MIC incubated for 30 mins by epifluorescence microscopy based analysis; type: functional, organism-based; summary of the method: as §1
Bacillus subtilis [15] = test: Antibacterial activity against Bacillus Subtilis assessed as bacterial transcription by measuring delocalization of GFP-tagged RpsB at 1 time MIC incubated for 30 mins by epifluorescence microscopy based analysis; type: functional, organism-based; summary of the method: as §1

Row | MIC (Streptococcus pneumoniae [1]) [µg/mL] | MIC (Acinetobacter baumannii) [µg/mL] | MIC (Enterococcus faecalis) [µg/mL] | MIC (Enterobacter cloacae) [µg/mL] | MIC (Klebsiella pneumoniae) [µg/mL] | MIC (Pseudomonas aeruginosa) [µg/mL] | MIC (Staphylococcus aureus [7]) [µg/mL] | MIC (Staphylococcus aureus [10]) [µg/mL] | MIC (Escherichia coli) [µg/mL] | Molecule | MIC (Streptococcus pneumoniae [2]) [µg/mL] | MIC [3] [µg/mL] | MIC (Streptococcus agalactiae) [µg/mL] | further results
1 | – | – | – | – | – | – | – | – | – | O=C(N[C@H](CO)[C@H](O)c1ccc([N+](=O)[O-])cc1)C(Cl)Cl | – | – | – | Activity (Bacillus subtilis [4]): Active
2 | 4 | 16 | 16 | 32 | > 256 | > 256 | 8 | 16 | 16 | OC(CNCCNc1ccccc1C(F)(F)F)COc1ccc(C(F)(F)F)cc1 (centres undefined) | 16 | 8 | 16 | MIC (Streptococcus pneumoniae [5]): 8 µg/mL; MIC (Streptococcus pneumoniae [6]): 16 µg/mL; MIC (Streptococcus pyogenes): 16 µg/mL; MIC (Streptococcus pneumoniae [8]): 8 µg/mL; MIC [9]: 16 µg/mL; MIC (Streptococcus pneumoniae [11]): 16 µg/mL; MIC (Streptococcus pneumoniae [12]): 4 µg/mL
3 | 8 | 16 | 16 | 32 | > 256 | > 256 | 16 | 16 | 16 | OC(CNCCOc1ccccc1C(F)(F)F)COc1ccc(C(F)(F)F)cc1 (centres undefined) | 16 | 8 | 8 | MIC (Streptococcus pneumoniae [5]): 8 µg/mL; MIC (Streptococcus pneumoniae [6]): 8 µg/mL; MIC (Streptococcus pyogenes): 8 µg/mL; MIC (Streptococcus pneumoniae [8]): 16 µg/mL; MIC [9]: 8 µg/mL; MIC (Streptococcus pneumoniae [11]): 16 µg/mL; MIC (Streptococcus pneumoniae [12]): 8 µg/mL
4 | – | – | – | – | – | – | – | – | – | H-EGRVATSLREHIKLHN-OH | – | – | – | IC50 [13]: 195 µM
5 | – | – | – | – | – | – | – | – | – | CO[C@H]1/C=C/O[C@@]2(C)Oc3c(C)c(O)c4c(O)c(c(/C=N/N5CCN(C)CC5)c(O)c4c3C2=O)NC(=O)/C(C)=C\C=C\[C@H](C)[C@H](O)[C@@H](C)[C@@H](O)[C@@H](C)[C@H](OC(C)=O)[C@@H]1C | – | – | – | Activity (Bacillus subtilis [14]): Active; Activity (Bacillus subtilis [15]): Active
6 | – | – | – | – | – | – | – | – | – | CN(C)[C@@H]1C(O)=C(C(N)=O)C(=O)[C@@]2(O)C(O)=C3C(=O)c4c(O)cccc4[C@@](C)(O)[C@H]3C[C@@H]12 | – | – | – | Activity (Bacillus subtilis [4]): Active
7 | 4 | > 256 | 8 | > 256 | > 256 | > 256 | 8 | 8 | 32 | OC(CNCCSc1ccccc1C(F)(F)F)CSc1ccc(C(F)(F)F)cc1 (centres undefined) | 8 | 4 | 8 | MIC (Streptococcus pneumoniae [5]): 8 µg/mL; MIC (Streptococcus pneumoniae [6]): 4 µg/mL; MIC (Streptococcus pyogenes): 8 µg/mL; MIC (Streptococcus pneumoniae [8]): 8 µg/mL; MIC [9]: 4 µg/mL; MIC (Streptococcus pneumoniae [11]): 8 µg/mL; MIC (Streptococcus pneumoniae [12]): 4 µg/mL
8 | 128 | > 256 | > 256 | > 256 | > 256 | > 256 | > 256 | 256 | > 256 | OC(CNCCNc1nccc(C(F)(F)F)n1)COc1ccc(F)cc1 (centres undefined) | – | – | – | –
9 | 16 | 32 | 32 | 64 | > 256 | > 256 | 16 | 8 | 32 | OC(CNCCNc1ccc(C(F)(F)F)cn1)CSCc1ccc(C(F)(F)F)cc1 (centres undefined) | – | – | – | –
10 | 32 | 64 | 64 | 128 | > 256 | > 256 | 64 | 64 | 64 | OC(CNCCNc1ccccc1C(F)(F)F)COCc1ccc(C(F)(F)F)cc1 (centres undefined) | – | – | – | –
11 | 64 | 128 | 128 | 128 | > 256 | > 256 | 64 | 64 | 128 | OC(CNCCNc1ccc(C(F)(F)F)cn1)COCc1ccccc1C(F)(F)F (centres undefined) | – | – | – | –
12 | 256 | > 256 | > 256 | > 256 | > 256 | > 256 | > 256 | > 256 | > 256 | COC(=O)c1ccc(OCC(O)CNCCNc2nccc(C(F)(F)F)n2)cc1 (centres undefined) | – | – | – | –

Row | Molecule | MIC (Streptococcus pneumoniae [1]) [µg/mL] | MIC (Acinetobacter baumannii) [µg/mL] | MIC (Enterococcus faecalis) [µg/mL] | MIC (Enterobacter cloacae) [µg/mL] | MIC (Klebsiella pneumoniae) [µg/mL] | MIC (Pseudomonas aeruginosa) [µg/mL] | MIC (Staphylococcus aureus [7]) [µg/mL] | MIC (Staphylococcus aureus [10]) [µg/mL] | MIC (Escherichia coli) [µg/mL] | MIC (Streptococcus pneumoniae [2]) [µg/mL] | MIC [3] [µg/mL] | MIC (Streptococcus agalactiae) [µg/mL] | further results
13 | Cc1onc(-c2ccccc2)c1C(=O)N[C@@H]1C(=O)N2[C@@H]1SC(C)(C)[C@@H]2C(=O)O [OXACILLIN] | 2 | – | – | – | – | – | – | – | – | ≤ 0.062 | 2 | 1 | –
14 | CN[C@H](CC(C)C)C(=O)N[C@H]1C(=O)N[C@@H](CC(N)=O)C(=O)N[C@H]2C(=O)N[C@H]3C(=O)N[C@H](C(=O)N[C@H](C(=O)O)c4cc(O)cc(O)c4-c4cc3ccc4O)[C@H](O)c3ccc(c(Cl)c3)Oc3cc2cc(c3O[C@@H]2O[C@H](CO)[C@@H](O)[C@H](O)[C@H]2O[C@H]2C[C@](C)(N)[C@H](O)[C@H](C)O2)Oc2ccc(cc2Cl)[C@H]1O [VANCOMYCIN] | 1 | – | – | – | – | – | – | – | – | 0.5 | 2 | 1 | –
15 | CNC(C)[C@@H]1CC[C@@H](N)[C@@H](O[C@H]2[C@H](O)[C@@H](O[C@H]3OC[C@](C)(O)[C@H](NC)[C@H]3O)[C@H](N)C[C@@H]2N)O1.CN[C@@H]1[C@@H](O)[C@@H](O[C@@H]2[C@@H](O)[C@H](O[C@H]3O[C@H](C(C)N)CC[C@H]3N)[C@@H](N)C[C@H]2N)OC[C@]1(C)O.CN[C@@H]1[C@@H](O)[C@@H](O[C@@H]2[C@@H](O)[C@H](O[C@H]3O[C@H](CN)CC[C@H]3N)[C@@H](N)C[C@H]2N)OC[C@]1(C)O (some centres undefined) | 32 | – | – | – | – | – | – | – | – | 32 | ≤ 0.062 | 64 | –
